Results published in ChEMBL document CHEMBL3351385, “Synthesis and preliminary mechanistic evaluation of 5-(p-tolyl)-1-(quinolin-2-yl)pyrazole-3-carboxylic acid amides with potent antiproliferative activity on human cancer cell lines” (Eur J Med Chem, 2014).
Active and inactive are the calls of the source. The rule behind the calls is not given here.

Key:
[1] = Cytotoxicity against human HuH7 cells after 72 hrs by SRB assay; format: functional, cell-based; conditions: Huh-7, 72 h
Outline: (§1)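 Cells kept in DMEM with 10% FCS and penicillin/streptomycin at 37°C, 5% CO2. 2000–3000 cells/well were seeded, and medium was refreshed the next day. DMSO solutions were added over 2.5–40 µM with matched DMSO-only controls for 72 h. Cells were then TCA-fixed, stained with 0.4% SRB in 1% acetic acid, solubilized in 10 mM Tris pH 8 and read at 515 nm. Data were normalized to DMSO wells and expressed as mean ±SD.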

[2] = system: MCF7; assay: Cytotoxicity against human MCF7 cells after 72 hrs by SRB assay; format: functional, cell-based; conditions: MCF7, 72 h; outline: as §1
[3] = Cytotoxicity against human HCT116 cells after 72 hrs by SRB assay; format: functional, cell-based; conditions: HCT-116, 72 h; outline: as §1
[4] = system: Huh-7; assay: Induction of cell death in human HuH7 cells assessed as induction of intracytoplasmic vacuoles at cytotoxic IC50 level after 72 hrs by inverted light microscopy; format: functional, cell-based
Outline: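 They were viewed under an inverted light microscope at 20× for death morphology, including intracytoplasmic vacuoles.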

[5] = system: Huh-7; assay: Induction of cell death in human HuH7 cells assessed as nuclear condensation at cytotoxic IC50 level after 72 hrs by Hoechst 33258 staining based […]; format: functional
Outline: (§2)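 Cells were washed in cold PBS, fixed 10 min in cold methanol and stained with Hoechst 33258 at 3 µg/mL for 5 min in the dark. Nuclear condensation and fragmentation were examined by fluorescence microscopy at 40×.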

[6] = system: Huh-7; assay: Induction of cell death in human HuH7 cells assessed as DNA fragmentation at cytotoxic IC50 level after 72 hrs by Hoechst 33258 staining based […]; format: functional; outline: as §2
[7] = system: Huh-7; assay: Induction of autophagy in human HuH7 cells assessed as increase in LC3-2 formation at cytotoxic IC50 level after 72 hrs by Western blotting method; format: functional, cell-based
[8] = Induction of cell cycle arrest in human Mahlavu cells assessed as accumulation at G0/G1 phase at cytotoxic IC50 level after 48 hrs by propidium iodide staining based FACS method; format: functional
[9] = Induction of cell cycle arrest in human Mahlavu cells assessed as accumulation at S phase at cytotoxic IC50 level after 48 hrs by propidium iodide staining based FACS method; format: functional
[10] = Induction of cell cycle arrest in human Mahlavu cells assessed as accumulation at G2/M phase at cytotoxic IC50 level after 48 hrs by propidium iodide staining based FACS method; format: functional
[11] = Induction of cell cycle arrest in human HuH7 cells assessed as accumulation at G0/G1 phase at cytotoxic IC50 level after 48 hrs by propidium iodide staining based FACS method; format: functional, Huh-7
Outline: (§3)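 Huh7 cells were seeded at 150,000–300,000 per 100-mm dish and left 24 h. […] Cells were stained with a propidium iodide-containing cell cycle reagent, and subG1, G0/G1, S and G2/M fractions were scored by flow cytometry.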

[12] = Induction of cell cycle arrest in human HuH7 cells assessed as accumulation at S phase at cytotoxic IC50 level after 48 hrs by propidium iodide staining based FACS method; format: functional, Huh-7; outline: as §3
[13] = Induction of cell cycle arrest in human HuH7 cells assessed as accumulation at G2/M phase at cytotoxic IC50 level after 48 hrs by propidium iodide staining based FACS method; format: functional, Huh-7; outline: as §3

SMILES | IC50 [1] [µM] | IC50 [2] [µM] | IC50 [3] [µM] | further results
Cc1ccc(-c2cc(C(=O)N3CCN(c4ccncc4)CC3)nn2-c2ccc3ccccc3n2)cc1 | 7.8 | 4.7 | 7.1 | Activity [4]: Active; Activity [5]: Active; Activity [6]: Active; Activity [7]: Active; Activity [8]: 52.9%; Activity [9]: 17%; Activity [10]: 24.4%; Activity [11]: 57.2%; Activity [12]: 7.2%; Activity [13]: 33%
Cc1ccc(-c2cc(C(=O)Nc3ccncc3Br)nn2-c2ccc3ccccc3n2)cc1 | 13.1 | 11 | 15.5 | –
CC[C@@]1(O)C(=O)OCc2c1cc1n(c2=O)Cc2cc3ccccc3nc2-1 [CAMPTOTHECIN] | 0.004 | 0.0006 | 0.00015 | –
Cc1ccc(-c2cc(C(=O)Nc3ccncc3)nn2-c2ccc3ccccc3n2)cc1 | 8 | 15.4 | 8.1 | –
Cc1ccc(-c2cc(C(=O)Nc3ncc(Br)cc3Br)nn2-c2ccc3ccccc3n2)cc1 | 11.5 | 16.9 | 9.6 | –
COc1ncccc1NC(=O)c1cc(-c2ccc(C)cc2)n(-c2ccc3ccccc3n2)n1 | 7.9 | 30.2 | 15.7 | –
Cc1ccc(-c2cc(C(=O)Nc3ccc(Cl)nc3Cl)nn2-c2ccc3ccccc3n2)cc1 | 14 | 12.7 | 7.9 | –
Cc1ccc(-c2cc(C(=O)NCc3cccnc3)nn2-c2ccc3ccccc3n2)cc1 | 14.1 | 19 | 11.2 | Activity [4]: Active; Activity [5]: Active; Activity [6]: Active; Activity [7]: Active; Activity [8]: 56.1%; Activity [9]: 14%; Activity [10]: 28.5%; Activity [11]: 56.1%; Activity [12]: 10.5%; Activity [13]: 32.3%
Cc1ccc(-c2cc(C(=O)N3CCN(c4ncccc4C(F)(F)F)CC3)nn2-c2ccc3ccccc3n2)cc1 | 12.7 | 5.8 | 9.7 | –
Cc1ccc(-c2cc(C(=O)N3CCN(c4cccc(C(F)(F)F)n4)CC3)nn2-c2ccc3ccccc3n2)cc1 | 10.2 | 11.4 | 9.4 | –
Cc1ccc(-c2cc(C(=O)N3CCN(c4ncccc4C#N)CC3)nn2-c2ccc3ccccc3n2)cc1 | 21.5 | 79.5 | 39.4 | –
Cc1ccc(-c2cc(C(=O)N3CCN(c4ncc(C(F)(F)F)cc4Cl)CC3)nn2-c2ccc3ccccc3n2)cc1 | 8 | 48 | 13.3 | –
Cc1ccc(-c2cc(C(=O)N3CCN(c4ccc(C(F)(F)F)cn4)CC3)nn2-c2ccc3ccccc3n2)cc1 | 20.9 | 44.7 | 17 | –
Cc1ccc(-c2cc(C(=O)N3CCN(c4c(Cl)cncc4Cl)CC3)nn2-c2ccc3ccccc3n2)cc1 | 4.6 | 9.7 | 4.8 | –
Cc1ccc(-c2cc(C(=O)N3CCN(c4ccccn4)CC3)nn2-c2ccc3ccccc3n2)cc1 | 4.8 | 12 | 5.1 | –
